# Results published in ChEMBL document CHEMBL3286111, “Tryptophan hydroxylase 1 (Tph-1)-targeted bone anabolic agents for osteoporosis” (J Med Chem, 2014).
# Assay: Cytotoxicity against rat RBL2H3 cells by MTT assay
# Assay type: cell-based
# Set-up: concentration or dose not given beside the values
# Conditions: rbl-2h3
# Summary of the method: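 RBL2H3 cells (α-MEM) or PC12 cells (D-MEM), both with 10% FBS, treated at a single dose in 0.1% DMSO; 0.1% DMSO control; 37 °C, 5% CO2. MTT (5 mg/mL) added 4 h before the end, then SDS/DMF lysis buffer (pH 7.2) for 6 h; absorbance read at 570 nm. Cytotoxicity % calculated from background-corrected OD versus control.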
row,SMILES,Activity
1,COC(=O)C(Cc1ccccc1)NC(=O)[C@]12CC[C@@H](C)[C@H](C)[C@H]1C1=CC[C@@H]3[C@@]4(C)Cc5c([nH]c6ccc(Br)cc56)C(C)(C)[C@@H]4CC[C@@]3(C)[C@]1(C)CC2 (some centres undefined),16%
2,COC(=O)C(Cc1ccccc1)NC(=O)[C@]12CC[C@@H](C)[C@H](C)[C@H]1C1=CC[C@@H]3[C@@]4(C)Cc5nc6cc(Cl)c(Cl)cc6nc5C(C)(C)[C@@H]4CC[C@@]3(C)[C@]1(C)CC2 (some centres undefined),7.7%
3,COC(=O)C(CC(C)C)NC(=O)[C@]12CC[C@@H](C)[C@H](C)[C@H]1C1=CC[C@@H]3[C@@]4(C)CC[C@H](OC(C)=O)C(C)(C)[C@@H]4CC[C@@]3(C)[C@]1(C)CC2 (some centres undefined),6.6%
4,C[C@H]1[C@H](C)CC[C@]2(C(=O)NC3CCN(Cc4ccccc4)CC3)CC[C@]3(C)C(=CC[C@@H]4[C@@]5(C)Cc6nc7ccccc7nc6C(C)(C)[C@@H]5CC[C@]43C)[C@H]12,51.1%
5,C[C@H]1[C@H](C)CC[C@]2(C(=O)O)CC[C@]3(C)C(=CC[C@@H]4[C@@]5(C)Cc6cnn(-c7ccc(F)cc7)c6C(C)(C)[C@@H]5CC[C@]43C)[C@H]12,1.5%
6,C[C@H]1[C@H](C)CC[C@]2(C(=O)O)CC[C@]3(C)C(=CC[C@@H]4[C@@]5(C)Cc6cn[nH]c6C(C)(C)[C@@H]5CC[C@]43C)[C@H]12,0.1%
7,COC(=O)C(Cc1ccccc1)NC(=O)[C@]12CC[C@@H](C)[C@H](C)[C@H]1C1=CC[C@@H]3[C@@]4(C)Cc5cnn(-c6ccccc6)c5C(C)(C)[C@@H]4CC[C@@]3(C)[C@]1(C)CC2 (some centres undefined),0.9%
8,COC(=O)C(Cc1ccccc1)NC(=O)[C@]12CC[C@@H](C)[C@H](C)[C@H]1C1=CC[C@@H]3[C@@]4(C)Cc5cnoc5C(C)(C)[C@@H]4CC[C@@]3(C)[C@]1(C)CC2 (some centres undefined),0.8%
9,CC(=O)O[C@H]1CC[C@]2(C)[C@H]3CC=C4[C@@H]5[C@@H](C)[C@H](C)CC[C@]5(C(=O)O)CC[C@@]4(C)[C@]3(C)CC[C@H]2C1(C)C [O-ACETYLURSOLIC ACID],4.1%
10,C[C@H]1[C@H](C)CC[C@]2(C(=O)O)CC[C@]3(C)C(=CC[C@@H]4[C@@]5(C)Cc6cncnc6C(C)(C)[C@@H]5CC[C@]43C)[C@H]12,4.3%
11,CCOC(=O)CNC(=O)[C@]12CC[C@@H](C)[C@H](C)[C@H]1C1=CC[C@@H]3[C@@]4(C)CCC(=O)C(C)(C)[C@@H]4CC[C@@]3(C)[C@]1(C)CC2,1.7%
12,COC(=O)C(CC(C)C)NC(=O)[C@]12CC[C@@H](C)[C@H](C)[C@H]1C1=CC[C@@H]3[C@@]4(C)Cc5nc6cc(Cl)c(Cl)cc6nc5C(C)(C)[C@@H]4CC[C@@]3(C)[C@]1(C)CC2 (some centres undefined),0.7%
13,CCOC(=O)CNC(=O)[C@]12CC[C@@H](C)[C@H](C)[C@H]1C1=CC[C@@H]3[C@@]4(C)C=C(C#N)C(=O)C(C)(C)[C@@H]4CC[C@@]3(C)[C@]1(C)CC2,50.1%
14,COC(=O)C(CC(C)C)NC(=O)[C@]12CC[C@@H](C)[C@H](C)[C@H]1C1=CC[C@@H]3[C@@]4(C)C=C(C#N)C(=O)C(C)(C)[C@@H]4CC[C@@]3(C)[C@]1(C)CC2 (some centres undefined),58.1%
15,C[C@H]1[C@H](C)CC[C@]2(C(=O)O)CC[C@]3(C)C(=CC[C@@H]4[C@@]5(C)Cc6cnn(-c7ccccc7)c6C(C)(C)[C@@H]5CC[C@]43C)[C@H]12,2.4%
16,COC(=O)C(CC(C)C)NC(=O)[C@]12CC[C@@H](C)[C@H](C)[C@H]1C1=CC[C@@H]3[C@@]4(C)Cc5cncnc5C(C)(C)[C@@H]4CC[C@@]3(C)[C@]1(C)CC2 (some centres undefined),10.3%
17,COC(=O)C(Cc1ccccc1)NC(=O)[C@]12CC[C@@H](C)[C@H](C)[C@H]1C1=CC[C@@H]3[C@@]4(C)Cc5cncnc5C(C)(C)[C@@H]4CC[C@@]3(C)[C@]1(C)CC2 (some centres undefined),2.6%
18,COC(=O)C(Cc1ccccc1)NC(=O)[C@]12CC[C@@H](C)[C@H](C)[C@H]1C1=CC[C@@H]3[C@@]4(C)Cc5cn[nH]c5C(C)(C)[C@@H]4CC[C@@]3(C)[C@]1(C)CC2 (some centres undefined),1.9%
19,COC(=O)C(CC(C)C)NC(=O)[C@]12CC[C@@H](C)[C@H](C)[C@H]1C1=CC[C@@H]3[C@@]4(C)CCC(=O)C(C)(C)[C@@H]4CC[C@@]3(C)[C@]1(C)CC2 (some centres undefined),2.6%
20,CCOC(=O)CNC(=O)[C@]12CC[C@@H](C)[C@H](C)[C@H]1C1=CC[C@@H]3[C@@]4(C)Cc5cn[nH]c5C(C)(C)[C@@H]4CC[C@@]3(C)[C@]1(C)CC2,0.4%
21,COC(=O)C(CC(C)C)NC(=O)[C@]12CC[C@@H](C)[C@H](C)[C@H]1C1=CC[C@@H]3[C@@]4(C)Cc5cnn(-c6ccc(F)cc6)c5C(C)(C)[C@@H]4CC[C@@]3(C)[C@]1(C)CC2 (some centres undefined),1%
22,C[C@H]1[C@H](C)CC[C@]2(C(=O)NCCCN3CCOCC3)CC[C@]3(C)C(=CC[C@@H]4[C@@]5(C)Cc6nc7ccccc7nc6C(C)(C)[C@@H]5CC[C@]43C)[C@H]12,31.3%

row,SMILES,Activity
1,CCOC(=O)CNC(=O)[C@]12CC[C@@H](C)[C@H](C)[C@H]1C1=CC[C@@H]3[C@@]4(C)Cc5cnn(-c6ccc(F)cc6)c5C(C)(C)[C@@H]4CC[C@@]3(C)[C@]1(C)CC2,15.8%
2,CCOC(=O)CNC(=O)[C@]12CC[C@@H](C)[C@H](C)[C@H]1C1=CC[C@@H]3[C@@]4(C)Cc5cncnc5C(C)(C)[C@@H]4CC[C@@]3(C)[C@]1(C)CC2,1.9%
3,COC(=O)C(Cc1ccccc1)NC(=O)[C@]12CC[C@@H](C)[C@H](C)[C@H]1C1=CC[C@@H]3[C@@]4(C)C=C(C#N)C(=O)C(C)(C)[C@@H]4CC[C@@]3(C)[C@]1(C)CC2 (some centres undefined),5.4%
4,COC(=O)C(CC(C)C)NC(=O)[C@]12CC[C@@H](C)[C@H](C)[C@H]1C1=CC[C@@H]3[C@@]4(C)Cc5c([nH]c6ccc(Br)cc56)C(C)(C)[C@@H]4CC[C@@]3(C)[C@]1(C)CC2 (some centres undefined),3%
5,C[C@H]1[C@H](C)CC[C@]2(C(=O)O)CC[C@]3(C)C(=CC[C@@H]4[C@@]5(C)Cc6nc7ccccc7nc6C(C)(C)[C@@H]5CC[C@]43C)[C@H]12,3.5%
6,C[C@H]1[C@H](C)CC[C@]2(C(=O)O)CC[C@]3(C)C(=CC[C@@H]4[C@@]5(C)C=C(C#N)C(=O)C(C)(C)[C@@H]5CC[C@]43C)[C@H]12,4.3%
7,CCOC(=O)CNC(=O)[C@]12CC[C@@H](C)[C@H](C)[C@H]1C1=CC[C@@H]3[C@@]4(C)CC[C@H](OC(C)=O)C(C)(C)[C@@H]4CC[C@@]3(C)[C@]1(C)CC2,1.6%
8,CCOC(=O)CNC(=O)[C@]12CC[C@@H](C)[C@H](C)[C@H]1C1=CC[C@@H]3[C@@]4(C)Cc5nc6cc(Cl)c(Cl)cc6nc5C(C)(C)[C@@H]4CC[C@@]3(C)[C@]1(C)CC2,2%
9,C[C@H]1[C@H](C)CC[C@]2(C(=O)NCCN3CCCCC3)CC[C@]3(C)C(=CC[C@@H]4[C@@]5(C)Cc6nc7ccccc7nc6C(C)(C)[C@@H]5CC[C@]43C)[C@H]12,52.1%
10,COC(=O)C(CC(C)C)NC(=O)[C@]12CC[C@@H](C)[C@H](C)[C@H]1C1=CC[C@@H]3[C@@]4(C)Cc5c([nH]c6ccc(Cl)cc56)C(C)(C)[C@@H]4CC[C@@]3(C)[C@]1(C)CC2 (some centres undefined),15%
11,COC(=O)C(Cc1ccccc1)NC(=O)[C@]12CC[C@@H](C)[C@H](C)[C@H]1C1=CC[C@@H]3[C@@]4(C)Cc5nc6ccccc6nc5C(C)(C)[C@@H]4CC[C@@]3(C)[C@]1(C)CC2 (some centres undefined),12.4%
12,COC(=O)C(Cc1ccccc1)NC(=O)[C@]12CC[C@@H](C)[C@H](C)[C@H]1C1=CC[C@@H]3[C@@]4(C)Cc5c([nH]c6ccc(Cl)cc56)C(C)(C)[C@@H]4CC[C@@]3(C)[C@]1(C)CC2 (some centres undefined),1.6%
13,CCOC(=O)CNC(=O)[C@]12CC[C@@H](C)[C@H](C)[C@H]1C1=CC[C@@H]3[C@@]4(C)Cc5cnn(-c6ccccc6)c5C(C)(C)[C@@H]4CC[C@@]3(C)[C@]1(C)CC2,1.2%
14,COC(=O)C(CC(C)C)NC(=O)[C@]12CC[C@@H](C)[C@H](C)[C@H]1C1=CC[C@@H]3[C@@]4(C)Cc5cnn(-c6ccccc6)c5C(C)(C)[C@@H]4CC[C@@]3(C)[C@]1(C)CC2 (some centres undefined),1.8%
15,C[C@H]1[C@H](C)CC[C@]2(C(=O)O)CC[C@]3(C)C(=CC[C@@H]4[C@@]5(C)Cc6nc7cc(Cl)c(Cl)cc7nc6C(C)(C)[C@@H]5CC[C@]43C)[C@H]12,2.2%
16,C[C@H]1[C@H](C)CC[C@]2(C(=O)O)CC[C@]3(C)C(=CC[C@@H]4[C@@]5(C)Cc6c([nH]c7ccc(Br)cc67)C(C)(C)[C@@H]5CC[C@]43C)[C@H]12,3.7%
17,COC(=O)C(CC(C)C)NC(=O)[C@]12CC[C@@H](C)[C@H](C)[C@H]1C1=CC[C@@H]3[C@@]4(C)Cc5cn[nH]c5C(C)(C)[C@@H]4CC[C@@]3(C)[C@]1(C)CC2 (some centres undefined),0.9%
18,COC(=O)C(CC(C)C)NC(=O)[C@]12CC[C@@H](C)[C@H](C)[C@H]1C1=CC[C@@H]3[C@@]4(C)Cc5nc6ccccc6nc5C(C)(C)[C@@H]4CC[C@@]3(C)[C@]1(C)CC2 (some centres undefined),0.5%
19,COC(=O)C(CC(C)C)NC(=O)[C@]12CC[C@@H](C)[C@H](C)[C@H]1C1=CC[C@@H]3[C@@]4(C)Cc5cnoc5C(C)(C)[C@@H]4CC[C@@]3(C)[C@]1(C)CC2 (some centres undefined),17.7%
20,C[C@H]1[C@H](C)CC[C@]2(C(=O)O)CC[C@]3(C)C(=CC[C@@H]4[C@@]5(C)Cc6c([nH]c7ccc(Cl)cc67)C(C)(C)[C@@H]5CC[C@]43C)[C@H]12,2.9%
21,CSCC[C@@H](NC(=O)[C@]12CC[C@@H](C)[C@H](C)[C@H]1C1=CC[C@@H]3[C@@]4(C)Cc5nc6ccccc6nc5C(C)(C)[C@@H]4CC[C@@]3(C)[C@]1(C)CC2)C(=O)O,6.2%
22,C[C@H]1[C@H](C)CC[C@]2(C(=O)O)CC[C@]3(C)C(=CC[C@@H]4[C@@]5(C)CC[C@H](O)C(C)(C)[C@@H]5CC[C@]43C)[C@H]12 [URSOLIC ACID],10%
